# In PubChem BioAssay:
# The source made the active and inactive calls.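 The calls were made as follows, unless noted: active = visual image review flags a hit and inhibition of aggregation exceeds 20%; inconclusive = visual hit but inhibition at or below 20%; inactive = no hit on visual image review.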
# Key:
# [1] = inhibitors of TNFa-induced NFkB p65 translocation, primary screen, imaging, HUVEC, MLSMR starter and 10KST1 sets (AID 438;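 active = inhibition above 20% together with a positive visual image hit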;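 also: compound added about 3h40 before a 20 min TNFalpha stimulation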;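 as to inhibition: signal is the nuclear over cytoplasmic p65 intensity ratio per well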); details: HUVEC TNFa-induced p65 nuclear translocation; cell count: measured here: nuclei count (cytotoxicity indicator), at 2.08 µM; inhibition: at 2 µM, stronger effect = higher value, 0% TNFa-plus-vehicle, 100% no-TNFa wells
# [2] = inhibitors of mutant huntingtin aggregation, primary screen, imaging, exon1htt(103Q)mCFP cells, high-content imaging (AID 483); details: exon1htt(103Q)mCFP cell line, aggregate imaging, at 2 µM; inhibition of aggregation: stronger effect = higher value; nuclei count: measured here: cell count, toxicity;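 also: compound exposure lasted 3 days before fixation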;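 as to nuclei count: percent of the per-plate median nuclei count of sample wells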
# [3] = inhibitors of E-selectin induction by TNFa, primary screen, imaging, HUVEC, immunofluorescence, MLSMR starter and 10KST1 sets (AID 487;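 active = visually confirmed hit in the image check and inhibition above 20%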;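 as to inhibition: signal is fraction of cell area covered by stained E-selectin grains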;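 as to nuclei count: 100% = median nuclei count of all wells on the same plate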); details: HUVEC TNFalpha-induced E-selectin immunofluorescence imaging, at 2 µM; inhibition: stronger effect = higher value; nuclei count: measured here: cell number, toxicity
# [4] = molecular target: Voltage-gated potassium channel subunit beta-2 (Rattus norvegicus) (UniProt P62483); experiment: KvBeta enzyme negative modulators, primary screen, biochemical, NADPH fluorescence (AID 622;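 active = fluorescence slope higher than the sample average by over 3 SD, cut at about -0.22 in these data, passing the limit was not always enough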;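 also: slope of raw intensity against log time taken from 70 to 1610 s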); details: recombinant KvBeta, 4-cyanobenzaldehyde reduction, at 10 µM, stronger effect = higher value
# Chain of Voltage-gated potassium channel subunit beta-2 (Rattus norvegicus) (P62483 whole entry, looked up): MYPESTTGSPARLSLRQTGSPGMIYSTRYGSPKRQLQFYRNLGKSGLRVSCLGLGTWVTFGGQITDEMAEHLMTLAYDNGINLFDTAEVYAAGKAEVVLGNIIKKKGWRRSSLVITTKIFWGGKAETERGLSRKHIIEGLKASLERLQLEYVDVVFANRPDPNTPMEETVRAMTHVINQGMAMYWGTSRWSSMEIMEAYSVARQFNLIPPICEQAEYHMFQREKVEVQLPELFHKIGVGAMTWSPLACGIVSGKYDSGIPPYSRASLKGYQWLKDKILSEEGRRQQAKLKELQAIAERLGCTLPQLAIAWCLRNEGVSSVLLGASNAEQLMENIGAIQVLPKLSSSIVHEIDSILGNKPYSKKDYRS
# [5] = molecular target: Voltage-gated potassium channel subunit beta-2 (Rattus norvegicus) (UniProt P62483); experiment: KvBeta positive modulators, primary screen, biochemical, NADPH fluorescence (AID 623;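 active = NADPH fluorescence slope more negative than the mean of all samples by about 3 SD, 99.7% confidence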;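 also: fluorescence intensity change per second fitted from 20 to 320 s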); details: Recombinant KvBeta, NADPH fluorescence decrease slope, 10 min; at 10 µM; stronger effect = lower value
# [6] = molecular target: Muscarinic acetylcholine receptor M4 (Homo sapiens) (UniProt P08173); experiment: compounds altering M4/GIRK thallium flux, either direction, primary screen, M4 allosteric agonist project, cell-based, HEK293 M4/GIRK, BTC-AM (AID 625;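 active = fluorescence slope after compound addition differing from the mean of all tested samples at 99.7% confidence, mostly higher but some lower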;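 also: thallium influx through GIRK channels coupled to M4 in HEK293 cells with BTC-AM dye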); details: at 10 µM, actives lie on both sides
# Chain of Muscarinic acetylcholine receptor M4 (Homo sapiens) (P08173 whole entry, looked up): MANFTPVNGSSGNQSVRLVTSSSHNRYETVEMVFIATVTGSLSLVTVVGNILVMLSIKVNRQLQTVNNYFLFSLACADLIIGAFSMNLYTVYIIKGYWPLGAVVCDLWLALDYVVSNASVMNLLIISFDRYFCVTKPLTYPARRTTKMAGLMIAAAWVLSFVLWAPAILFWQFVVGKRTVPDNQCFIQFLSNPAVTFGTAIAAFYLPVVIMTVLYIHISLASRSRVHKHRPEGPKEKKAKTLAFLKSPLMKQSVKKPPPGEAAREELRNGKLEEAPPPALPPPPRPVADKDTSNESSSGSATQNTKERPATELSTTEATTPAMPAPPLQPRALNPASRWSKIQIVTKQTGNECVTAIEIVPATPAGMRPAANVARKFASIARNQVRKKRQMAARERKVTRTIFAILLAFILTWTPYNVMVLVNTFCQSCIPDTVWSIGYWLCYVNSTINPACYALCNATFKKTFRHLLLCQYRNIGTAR
# Procedure, shortened: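 assay system = HEK293 cells with M4 receptor and GIRK channels | medium = pH 7.3 thallium assay buffer | doses = 10 µM final, single point | timing = cells overnight at 37 °C, BTC-AM loading 1 h, reads 2 min total | signal = BTC-AM fluorescence, 1 Hz kinetic reads | read-out = post-addition slope, 15–24 s, of baseline-normalized fluorescence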
# [7] = inhibitors of Sendai virus-induced IRF3 signaling, primary screen, TLR/RLR signaling modifier project, cell-based, Sendai virus stimulus, luciferase, 10K MLSCN set (AID 602276;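 active = inhibition at or above 50% at 10 µM; inactive = inhibition below 50%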;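 also: firefly luciferase from ISG56 promoter only with Renilla not read in this screen; 0% = Sendai virus plus DMSO and 100% = medium plus DMSO without virus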); details: HEK293 RL24 IRF3 luciferase reporter, at 10 µM, stronger effect = higher value
# [8] = inhibitors of poly I:C-induced TLR3 signaling, primary screen, cell-based, poly I:C stimulus, luciferase, 10K MLSCN set (AID 602277;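 active = inhibition of the reporter signal at or above 50%; inactive = inhibition below 50%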); details: HEK293-TLR3 RL24 IRF3 luciferase reporter, at 10 µM, stronger effect = higher value
# [9] = molecular target: Alpha-2C adrenergic receptor (Homo sapiens) (UniProt P18825); experiment: modulators of alpha2C/GIRK thallium flux, primary screen, cell-based, HEK293 alpha2C/GIRK1/2 (AID 624;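 active = fluorescence slope after compound addition differing from the mean of all screened samples at 99.7% confidence, in either direction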;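 also: slope of fluorescence ratio to pre-addition baseline per second over 15 to 24 s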); details: thallium flux BTC fluorescence, at 10 µM, actives lie on both sides
# Chain of Alpha-2C adrenergic receptor (Homo sapiens) (P18825 whole entry, looked up): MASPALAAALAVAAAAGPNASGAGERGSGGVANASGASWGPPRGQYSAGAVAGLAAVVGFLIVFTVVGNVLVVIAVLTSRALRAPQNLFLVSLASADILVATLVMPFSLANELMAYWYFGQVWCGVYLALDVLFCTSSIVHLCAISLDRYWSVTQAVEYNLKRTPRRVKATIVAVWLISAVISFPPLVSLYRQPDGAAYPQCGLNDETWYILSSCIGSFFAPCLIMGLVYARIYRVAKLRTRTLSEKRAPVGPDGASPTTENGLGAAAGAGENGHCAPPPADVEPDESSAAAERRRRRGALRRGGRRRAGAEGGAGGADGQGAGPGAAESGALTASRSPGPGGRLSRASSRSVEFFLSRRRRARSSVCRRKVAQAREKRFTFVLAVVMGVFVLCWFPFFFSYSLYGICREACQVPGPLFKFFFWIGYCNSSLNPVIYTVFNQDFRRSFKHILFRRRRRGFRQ
# [10] = inhibitors of larval lipid processing in zebrafish, primary screen, whole organism, PED6 fluorescence, gall bladder and intestine (AID 686;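 active = a full or partial loss of lipid-probe fluorescence in the fish gall bladder, intestine or both, judged by eye; inactive = no fluorescence loss, or compound toxic to the fish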;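 also: larvae 5 to 7 days old with five fish per well; signal comes from phospholipase A2 cleavage of quenched PED6 carried via bile; overnight exposure to compound and PED6 before scoring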); details: Zebrafish larvae PED6 lipid processing, fluorescence scoring; screened at 20 µM (by protocol)
# Procedure, shortened: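 Also added: quenched phospholipase substrate PED6, 100 nM final, ingested by larvae; System: zebrafish larvae, 5-7 d; Quantity: 5 larvae per well; Compound: 20 µM single dose; Schedule: overnight compound and PED6 incubation; Read-out: visual per-well fluorescence inhibition score; Measured by: By-eye fluorescence microscopy; Medium: E3.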
Compound,cell count [1],inhibition [1],inhibition of aggregation [2],nuclei count [2],inhibition [3],nuclei count [3],fluorescence slope [4],NADPH fluorescence slope [5],fluorescence slope [6],inhibition [7],inhibition [8],slope [9],outcome [10]
O=C1c2ccccc2C(=O)N1Cc1nc2ccccc2c(=O)n1CCN1CCOCC1,383,-10.3% (inactive),-11.3% (inactive),85.7%,-48.6% (inactive),160%,-0.521 (inactive),1.6e-05 (inactive),0.0047 (inactive),14.9% (inactive),12.8% (inactive),–,–
c1ccc(-c2cc(-c3nc(-c4ccccn4)no3)c3ccccc3n2)cc1,469,7.6% (inactive),-4.3% (inactive),101%,-171% (inactive),140%,-0.265 (inactive),-8.8e-06 (inactive),0.0088 (inactive),0.406% (inactive),-37.7% (inactive),–,–
CCCCN(CCCC)CCCNC(=O)CC1Oc2ccc(C)cc2NC1=O (stereo not given),618,-18.4% (inactive),4.4% (inactive),110%,-6.4% (inactive),92.1%,-0.242 (inactive),-7e-06 (inactive),0.00528 (inactive),17.2% (inactive),23.7% (inactive),–,–
CCC(=O)N1CCc2cc(S(=O)(=O)CCC(=O)Nc3ccc(C)c(F)c3)ccc21,565,2.7% (inactive),-3% (inactive),111%,-119% (inactive),136%,-0.504 (inactive),0.000146 (inactive),0.00659 (inactive),8.99% (inactive),14.5% (inactive),–,–
Cc1occc1-c1nnc(SCC(=O)NCC2CCCO2)n1C (stereo not given),687,-0.3% (inactive),-23% (inactive),120%,40.7% (inactive),95%,-0.521 (inactive),0.00013 (inactive),0.0055 (inactive),16.7% (inactive),10.3% (inactive),–,–
CCOC(=O)Cn1nnnc1CN(Cc1ccc(OC)cc1)Cc1cc2cc(C)ccc2[nH]c1=O,623,-4.9% (inactive),-27% (inactive),112%,62.8% (inactive),135%,-0.384 (inactive),6.1e-07 (inactive),–,-4.16% (inactive),-1.51% (inactive),0.00608 (inactive),inactive
Cc1nc2nc(Cc3ccccc3)[nH]n2c(=O)c1Cc1ccccc1,351,-3.3% (inactive),-11.2% (inactive),97%,-62.2% (inactive),96.1%,-0.576 (inactive),-4.3e-05 (inactive),0.0029 (inactive),9.12% (inactive),15.7% (inactive),–,–
CC(=O)Nc1ccc(Cl)cc1C(=O)O,236,1.3% (inactive),-13.3% (inactive),74.7%,35.3% (inactive),74.6%,-0.519 (inactive),8e-06 (inactive),0.00503 (inactive),20.8% (inactive),16.7% (inactive),–,–
Cc1cc(/N=C/N(C)C)on1,522,1.5% (inactive),3.5% (inactive),104%,-19.3% (inactive),104%,-0.586 (inactive),-4.7e-05 (inactive),0.00679 (inactive),19% (inactive),16% (inactive),–,–
CCn1c(=O)cc(SCC(=O)NCCN2CCN(Cc3ccccc3)CC2)c2ccccc21,478,4.3% (inactive),21.3% (inactive),93.3%,14.7% (inactive),108%,-0.559 (inactive),3.3e-05 (inactive),0.00537 (inactive),16.8% (inactive),47.8% (inactive),–,–
CCCCCC1NC(=O)NC1CCCCCC(=O)O (stereo not given),457,0% (inactive),11.7% (inactive),103%,-129% (inactive),123%,-0.577 (inactive),-5.6e-05 (inactive),0.00606 (inactive),14.6% (inactive),18.6% (inactive),–,–
O=C(Nc1ccc2oc(-c3ccncc3)nc2c1)c1cccs1,159,108% (active),-8.6% (inactive),103%,14.7% (inactive),113%,-0.346 (inactive),-0.000115 (inactive),0.00345 (inactive),-55.9% (inactive),-120% (inactive),–,–
C1=CC2CC1CC2CN1CCN(c2ccccc2)CC1 (stereo not given),411,1.5% (inactive),-19.6% (inactive),114%,-37.7% (inactive),100%,-0.479 (inactive),-2.1e-05 (inactive),0.00448 (inactive),2.18% (inactive),4.2% (inactive),–,–
CC(C)CCn1c(N)c(S(=O)(=O)c2cccs2)c2nc3ccccc3nc21,652,2% (inactive),0% (inactive),105%,-67.7% (inactive),124%,-0.398 (inactive),1.8e-05 (inactive),0.00628 (inactive),8.07% (inactive),-1.32% (inactive),–,–
